# Screens from PubChem.
# Arbovirus inh – blocks arbovirus infection. arbovirus infection cell-based antiviral screen. inhibition, % at 10 µM. 200,000 compounds, 0.37% hits; in the data active = inhibition above about 30%
# m-calpain inh – inhibitors of pig calpain II; inhibition, % at 16 µM; purified calpain II, fluorogenic peptide substrate, 30 min; 220,000 compounds, 0.37% hits;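 active = inhibition above about 50%, limit read from the data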
# Mcl1-Bid inh – disrupts binding of human Mcl-1 to Bid peptide | 220,000 compounds, 0.97% hits | TR-FRET Mcl-1/Bid-Dy647 peptide binding, 1536-well | Q07820 | inhibition, % at 21.7 µM;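 active = compounds that cut the binding signal by more than half at the single screening dose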;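 also: His-tagged Mcl-1 with europium anti-His antibody binding Bid BH3 peptide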
# Target sequence (Q07820 whole entry, looked up): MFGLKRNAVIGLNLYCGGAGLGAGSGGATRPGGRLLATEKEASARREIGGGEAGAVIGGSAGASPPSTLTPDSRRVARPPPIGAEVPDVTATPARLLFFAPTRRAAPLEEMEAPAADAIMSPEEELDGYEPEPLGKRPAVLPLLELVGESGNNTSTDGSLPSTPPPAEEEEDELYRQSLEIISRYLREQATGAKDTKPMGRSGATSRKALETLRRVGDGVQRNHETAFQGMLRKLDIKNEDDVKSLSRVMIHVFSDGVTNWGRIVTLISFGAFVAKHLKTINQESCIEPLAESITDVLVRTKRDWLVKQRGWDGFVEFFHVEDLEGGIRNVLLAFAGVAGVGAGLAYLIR
# Calb biofilm kill – mixtures killing C. albicans biofilm | C. albicans biofilm persisters + clotrimazole, fluorescence viability; primary screen in compound mixtures of four per well | inhibition, % at 7.6 µM | 120,000 compounds, 0.02% hits;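 active = inhibition above 30.3% in the primary screen of four-compound pools, then above 30% when the compound was retested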;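 also: compounds exposed to preformed 24 h biofilms for 48 h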
#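 Test system: C. albicans CAF4-2 wild-type biofilms; buffer or medium: RPMI/MOPS medium, pH 7.0; schedule: 24 h biofilm formation, then 48 h compound exposure, 37 °C; detection: Alamar Blue fluorescence; measure: percent inhibition of biofilm viability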
# Mcl-1 Bim block – inhibitors of Bim-Mcl-1 interaction, human. Q07820. Bead-based flow cytometry, Bim peptide-Mcl-1 binding. inhibition, % at 10 µM. 190,000 compounds, 0.1% hits. AID 1009; in the data active = inhibition above about 40%
# Mcl1-Noxa inh – disrupts binding of human Mcl-1 to Noxa peptide | TR-FRET Mcl-1/Noxa peptide binding, 2 h | Q07820 | inhibition, % at 21.7 µM | 220,000 compounds, 1.5% hits | AID 1022;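 active = compounds that cut the protein-peptide binding signal by more than 50% relative to plate controls in a single-dose test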;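 also: His-tagged Mcl-1 with rhodamine Noxa BH3 peptide and terbium anti-His antibody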
# Hits are given with their value; 0 = inactive; - = not tested or not shown. Compounds with a hit are over-represented: about 2.8% of the library has one in this group of screens.
SMILES,Arbovirus inh,m-calpain inh,Mcl1-Bid inh,Calb biofilm kill,Mcl-1 Bim block,Mcl1-Noxa inh
COc1ccccc1CNC(=O)CSc1nnc2ccc(-c3cccnc3)nn12,0,0,0,0,0,0
CN1CCN(c2ncnc3c2c(-c2ccccc2)cn3-c2ccc(F)cc2)CC1,0,0,0,0,0,0
O=C(Nc1sc2c(c1C(=O)O)CCC2)c1cccs1,55,0,0,-,0,0
Cc1cccc(OCCCSc2nc3ccc(C)cc3[nH]2)c1,0,71,0,-,0,0
Cc1noc(NS(=O)(=O)c2ccc(NC(=O)c3ccc(N4C(=O)c5ccccc5C4=O)cc3)cc2)c1C,0,83,0,0,0,0
COC(=O)c1c(NC(C)=O)sc2c1CCCC2,0,0,0,-,0,0
CC(C)N(C(=O)c1sc2cc([N+](=O)[O-])ccc2c1Cl)C(C)C,0,0,97,-,0,0
COc1cc(-c2nc(-c3ccc(NC(=O)c4ccc(Br)o4)cc3)no2)cc(OC)c1OC,0,0,68,-,0,0
COc1ccc(C(=O)Nc2sc3c(c2C(=O)O)CC(C)(C)OC3)cc1,34,0,0,0,0,0
Cc1ccc(C(=O)N2CC(=O)Nc3ccc(F)cc3C2c2ccccc2)cc1[N+](=O)[O-] (stereo not drawn),0,0,0,0,0,0
NS(=O)(=O)c1ccc(-c2ccc(/C=N/Nc3ccc(C(=O)O)cc3)o2)cc1,-,0,0,0,-,59
CC1(OC(=O)C2CCCC2)C(=O)C=C2C=C3CCCCN3C=C2C1=O (stereo not drawn),-,0,0,0,-,0
CN(C)c1ccc(-c2nnn(CC(=O)NCc3ccc4c(c3)OCO4)n2)cc1,0,0,0,0,0,0
NS(=O)(=O)c1ccc(N/N=C/c2ccc(O)c(O)c2O)c([N+](=O)[O-])c1,-,0,95,0,-,0
COc1ccc(CCNC(=O)CN(c2ccc(OC)c(OC)c2)S(C)(=O)=O)cc1,0,0,0,-,0,75
CC(C)Cn1c(N)c(C=O)c(=O)[nH]c1=O,0,0,0,0,0,0
O=C(O)C1CCC(=O)N1C(=O)OCc1ccccc1 (stereo not drawn),-,0,0,0,-,0
CC1=CN2C(=N)/C(=C/c3ccc([N+](=O)[O-])o3)C(=O)N=C2S1,0,0,0,0,0,65
O=C(CC1C(=O)NCCN1CC1CCCCC1)NCCc1ccc(F)cc1 (stereo not drawn),0,0,0,0,0,0
NC(=O)c1sc2nc3c(c(-c4ccco4)c2c1N)CCC3,0,0,0,-,0,0
c1ccc(-c2cn(-c3ccccc3)c3ncnc(N4CCCCC4)c23)cc1,0,53,0,0,0,0
c1ccc(-c2nn3c(Cn4nnc5ccccc54)nnc3s2)nc1,0,0,0,-,0,55
Cc1cccc(N2CCN(C(=O)C(C)C)CC2)c1C,0,0,0,-,0,0
CCOc1cc(Br)c(Br)c(C=Nc2ccc(NC(C)=O)cc2)c1O,0,0,0,0,0,51
CCN(CC)S(=O)(=O)c1ccc(OC)c(NC(=O)CSc2cc(C)ccc2C)c1,0,0,0,0,0,0
SMILES,Arbovirus inh,m-calpain inh,Mcl1-Bid inh,Calb biofilm kill,Mcl-1 Bim block,Mcl1-Noxa inh
O=C(N/N=C/c1ccc(N2CCOCC2)s1)c1ccccc1Br,0,0,0,0,0,0
Cc1ccc(N=Nc2c(N)[nH]n3c(=O)cc(-c4ccccc4)nc23)cc1,0,0,76,-,0,81
CCOC(=O)COc1ccc(/C=C2\NC(=S)N(CC)C2=O)cc1,0,0,0,0,0,0
O=c1[nH]c(=O)n(CCc2ccc(F)cc2)c(O)c1C=NCc1ccc2c(c1)OCO2,0,0,53,-,0,0
NS(=O)(=O)c1ccc(-c2ccc(/C=C3\C(=O)Nc4cc(Cl)ccc43)o2)cc1,0,0,0,0,0,63
Cn1c(NC(=O)/C=C\c2ccccc2)cc(=O)n(C)c1=O,0,63.8,0,0,0,0
COc1ccc(NC(=O)CN2C(=O)/C(=C3\SC(=S)N(C4CCS(=O)(=O)C4)C3=O)c3ccccc32)cc1 (stereo not drawn),-,56,91,0,-,89
COc1cccc(C(=O)N/N=C/C(Br)=C/c2ccccc2)c1,0,0,0,0,0,0
Cc1ccc(C(=O)N[C@H](C(=O)OCc2nnc(-c3ccccc3)o2)C(C)C)cc1,-,0,0,0,-,0
CCOC(=O)c1c(NC(=O)CSc2nncs2)sc(C)c1C,0,0,0,-,0,0
Cc1ccc(NS(=O)(=O)c2cc(C(=O)NCCSC3CCCCC3)ccc2C)cc1,0,56,0,-,0,0
N#C/C(=C1/CCCCCN1)c1nc2ccccc2s1,0,0,98,-,0,0
Cc1ccc(OCCNC(=O)Cc2ccc(F)cc2)cc1,0,0,0,0,0,0
O=C(Cc1ccc(F)cc1)N/N=C/c1ccc(-c2ccc(Cl)c(C(=O)O)c2)o1,0,0,0,0,0,0
COc1ccc(OC)c(NC(=O)C(=O)N/N=C/c2ccccc2[N+](=O)[O-])c1,0,0,0,-,0,0
Cc1ccc(CSc2ncnc3onc(C)c23)cc1,-,0,0,0,-,0
O=C(c1sc2cc([N+](=O)[O-])ccc2c1Cl)N1CCOCC1,0,0,0,0,0,0
COc1ccc(OC)c(/C=N/NC(=O)CN2CCSCC2)c1,0,0,0,0,0,0
O=c1oc2ccccc2cc1-c1csc(Nc2nc3c(F)cccc3s2)n1,0,0,0,0,0,70
Cc1cccc(N/C(N)=N/c2nc(C(F)(F)F)cc(C(F)(F)F)n2)c1,0,0,0,0,0,0
Cc1cc(O)c(-c2cc(C(=O)NCc3ccc4c(c3)OCO4)[nH]n2)cc1C,0,0,0,-,0,0
COc1ccc(CCNC(=O)c2cc(C3CC3)on2)cc1OC,-,0,0,0,-,0
CC(=O)Nc1sc(N/N=C\c2ccc(O)cc2)nc1-c1cccs1,-,0,0,0,-,104
O=C(O)Cc1ccc(O)c(O)c1,-,0,0,0,-,0
CN(C)c1ccc(/C=C2\C(=N)N3C(=NC2=O)Sc2cc(S(C)(=O)=O)ccc23)cc1,-,0,64,0,-,60
SMILES,Arbovirus inh,m-calpain inh,Mcl1-Bid inh,Calb biofilm kill,Mcl-1 Bim block,Mcl1-Noxa inh
N#Cc1c(-c2ccccc2)cc(-c2ccco2)c(C#N)c1N,0,0,0,-,0,73.7
COc1ccccc1NC(=O)CSc1nnnn1-c1ccc2c(c1)OCO2,0,0,99,-,0,0
CCN(CC)C(=O)Cn1nnc(-c2ccc(S(C)(=O)=O)cc2)n1,0,0,0,0,0,0
COc1ccc(NC(=O)CCN2CCN(S(=O)(=O)c3ccc(C(C)C)cc3)CC2)cc1,0,0,0,-,0,0
COc1cccc(OC)c1C(=O)Nc1ccccc1C(=O)N1CCOCC1,0,0,84,-,0,0
COc1ccc2c(c1O)C(=O)c1ccccc1C2=O,0,0,0,0,0,0
